# Calls of active or inactive are those of the source. No rule for the calls is given here.
# Experiments:
# [1] = tested on: 3-phosphoinositide dependent protein kinase-2, PDK2; assay: Inhibition of PDK2 in human PC3 cells assessed as Akt Ser-473 dephosphorylation by Western blot analysis; format: functional, cell-based; conditions: PC-3
# How it was run: (§1)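 Cells exposed 24 h in 5% FBS medium, final DMSO 0.1%; lysed in 1% SDS/10 mM EDTA/50 mM Tris pH 8.1, equal protein on SDS-PAGE, nitrocellulose, primary antibody 1:1000 at 4°C for 2 h, HRP secondary 1:5000, ECL detection; blots representative of three independent experiments.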
# [2] = target: T1, 3-phosphoinositide-dependent protein kinase 1 (Homo sapiens) (UniProt O15530); assay: Inhibition of PDK2 in human PC3 cells assessed as Akt Thr-308 dephosphorylation by Western blot analysis; format: functional, cell-based; conditions: PC-3; how it was run: as §1
# T1 sequence (whole entry): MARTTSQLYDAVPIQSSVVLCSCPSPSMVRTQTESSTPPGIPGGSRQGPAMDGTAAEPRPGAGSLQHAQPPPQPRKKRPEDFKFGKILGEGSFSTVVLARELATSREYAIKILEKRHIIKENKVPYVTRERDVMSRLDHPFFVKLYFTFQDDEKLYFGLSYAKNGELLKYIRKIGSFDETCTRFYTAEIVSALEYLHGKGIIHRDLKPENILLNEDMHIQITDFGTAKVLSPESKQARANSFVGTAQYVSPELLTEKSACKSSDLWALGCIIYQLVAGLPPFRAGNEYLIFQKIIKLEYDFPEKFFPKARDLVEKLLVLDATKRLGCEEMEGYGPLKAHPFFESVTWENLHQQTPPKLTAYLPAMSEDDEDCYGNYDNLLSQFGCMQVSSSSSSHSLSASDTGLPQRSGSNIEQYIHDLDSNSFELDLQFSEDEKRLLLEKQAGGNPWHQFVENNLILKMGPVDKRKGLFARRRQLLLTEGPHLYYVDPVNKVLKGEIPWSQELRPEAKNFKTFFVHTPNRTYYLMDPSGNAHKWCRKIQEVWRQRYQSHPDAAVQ
inhibition [2],Compound,inhibition [1]
inactive,NCC(=O)Nc1ccc(-n2nc(C(F)(F)F)cc2-c2ccc3ccc4ccccc4c3c2)cc1,inactive
inactive,CNC(=O)c1cc(-c2ccc3ccc4ccccc4c3c2)n(-c2ccc(NC(=O)CN)cc2)n1,inactive
inactive,NCCC(=O)Nc1ccc(-n2nc(C(F)(F)F)cc2-c2ccc3c(c2)oc2ccccc23)cc1,inactive
inactive,O=C(c1ccncc1)N1CCN(c2ccc(-n3nc(C(F)(F)F)cc3-c3ccc4c(ccc5ccccc54)c3)cc2)CC1,inactive
inactive,CC(=O)Nc1ccc(S(=O)(=O)N2CCN(c3ccc(-n4nc(C(F)(F)F)cc4-c4ccc5c(ccc6ccccc65)c4)cc3)CC2)cc1,inactive
inactive,NS(=O)(=O)Nc1ccc(-n2nc(C(F)(F)F)cc2-c2ccc3c(ccc4ccccc43)c2)cc1,inactive
inactive,NC(=O)CCNc1ccc(-n2nc(C(F)(F)F)cc2-c2ccc3c(ccc4ccccc43)c2)cc1,inactive
inactive,NS(=O)(=O)c1ccc(-n2nc(C(F)(F)F)cc2-c2ccc3c(ccc4ccccc43)c2)cc1,inactive
inactive,NCCCC[C@H](N)C(=O)Nc1ccc(-n2nc(C(F)(F)F)cc2-c2ccc3c(ccc4ccccc43)c2)cc1,inactive
inactive,NCCCC[C@@H](N)C(=O)Nc1ccc(-n2nc(C(F)(F)F)cc2-c2ccc3c(ccc4ccccc43)c2)cc1,inactive
inactive,CNC(=O)c1cc(-c2ccc3c(ccc4ccccc43)c2)n(-c2ccc(NC(=O)CN)cc2)n1,inactive

# Further lines, the molecule ahead of its results:
Compound,inhibition [2],inhibition [1]
O=C(c1ccc(OC(F)(F)F)cc1)N1CCN(c2ccc(-n3nc(C(F)(F)F)cc3-c3ccc4c(ccc5ccccc54)c3)cc2)CC1,inactive,inactive
FC(F)(F)c1ccc(-c2ccc(-c3cc(C(F)(F)F)nn3-c3ccc(N4CCNCC4)cc3)cc2)cc1,inactive,inactive
N#Cc1ccc(C(=O)N2CCN(c3ccc(-n4nc(C(F)(F)F)cc4-c4ccc5c(ccc6ccccc65)c4)cc3)CC2)cc1,inactive,inactive
O=C(c1ccc([N+](=O)[O-])cc1)N1CCN(c2ccc(-n3nc(C(F)(F)F)cc3-c3ccc4c(ccc5ccccc54)c3)cc2)CC1,inactive,inactive
CC(=O)c1ccc(S(=O)(=O)N2CCN(c3ccc(-n4nc(C(F)(F)F)cc4-c4ccc5c(ccc6ccccc65)c4)cc3)CC2)cc1,inactive,inactive
COc1cc([N+](=O)[O-])ccc1S(=O)(=O)N1CCN(c2ccc(-n3nc(C(F)(F)F)cc3-c3ccc4c(ccc5ccccc54)c3)cc2)CC1,inactive,inactive
CCNC(=O)c1cc(-c2ccc3ccc4ccccc4c3c2)n(-c2ccc(NC(=O)CN)cc2)n1,inactive,inactive
CNC(=O)CCc1cc(-c2ccc(-c3ccc(C#N)cc3)cc2)n(-c2ccc(N3CCNCC3)cc2)n1,inactive,inactive
CC(C)NC(=O)c1cc(-c2ccc(-c3ccc(C(F)(F)F)cc3)cc2)n(-c2ccc(NC(=O)CCN)cc2)n1,inactive,inactive
CCNC(=O)CCc1cc(-c2ccc(-c3ccc(C(F)(F)F)cc3)cc2)n(-c2ccc(N3CCNCC3)cc2)n1,inactive,Active
CNC(=O)c1cc(-c2ccc(-c3ccc(C(F)(F)F)cc3)cc2)n(-c2ccc(NC(=O)CCN)cc2)n1,inactive,inactive
O=[N+]([O-])c1ccc(S(=O)(=O)N2CCN(c3ccc(-n4nc(C(F)(F)F)cc4-c4ccc5c(ccc6ccccc65)c4)cc3)CC2)c([N+](=O)[O-])c1,inactive,inactive
CCC(C)C(N)C(=O)Nc1ccc(-n2nc(C(F)(F)F)cc2-c2ccc(-c3ccc(C(F)(F)F)cc3)cc2)cc1 (stereo not drawn),inactive,inactive
CCNC(=O)c1cc(-c2ccc3ccc4ccccc4c3c2)n(-c2ccc(NC(=O)CCN)cc2)n1,inactive,inactive
CNC(=O)CCc1cc(-c2ccc(-c3ccc(C(F)(F)F)cc3)cc2)n(-c2ccc(N3CCOCC3)cc2)n1,inactive,inactive
O=C(c1cccc([N+](=O)[O-])c1)N1CCN(c2ccc(-n3nc(C(F)(F)F)cc3-c3ccc4c(ccc5ccccc54)c3)cc2)CC1,inactive,inactive
CCNC(=O)c1cc(-c2ccc(-c3ccc(C(F)(F)F)cc3)cc2)n(-c2ccc(NC(=O)CCN)cc2)n1,inactive,inactive
CC(C)CC(N)C(=O)Nc1ccc(-n2nc(C(F)(F)F)cc2-c2ccc(-c3ccc(C(F)(F)F)cc3)cc2)cc1 (stereo not drawn),inactive,inactive
